How the values were obtained:
A2780 [1] = test: Cytotoxicity against human A2780 cells after 72 hrs by MTT assay; format: functional, cell-based; conditions: A2780, 72 h
KYSE-510 [2] = test: Potentiation of 0.75 uM cisplatin-induced toxicity in 0.5 uM cisplatin resistant human KYSE-510 cells at 0.25 uM pretreated for 48 hrs followed by 0.5 uM cisplatin treatment by MTT assay; format: functional
In short: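 Cisplatin-resistant Kyse510 CisR (derived by weekly cycles of cisplatin over 24−30 weeks), grown in RPMI 1640 with 10% FCS at 37 °C, 5% CO₂. Test agent added 48 h before cisplatin, then 72 h further incubation. Viability by MTT (read at 544/690 nm) relative to untreated control wells. Combination index by Chou−Talalay method. Mean of three experiments.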

CAL-27 [3] = test: Potentiation of 1 uM cisplatin-induced toxicity in 1 uM cisplatin resistant human CAL27 cells at 0.25 uM pretreated for 48 hrs followed by 1 uM cisplatin treatment by MTT assay; format: functional
CAL-27 [4] = test: Potentiation of 10 uM cisplatin-induced toxicity in 1 uM cisplatin resistant human CAL27 cells at 0.25 uM pretreated for 48 hrs followed by 1 uM cisplatin treatment by MTT assay; format: functional
KYSE-510 [5] = test: Potentiation of 0.5 uM cisplatin-induced toxicity in 0.5 uM cisplatin resistant human KYSE-510 cells at 1 uM pretreated for 48 hrs followed by 0.5 uM cisplatin treatment by MTT assay; format: functional
KYSE-510 [6] = test: Potentiation of 3.16 uM cisplatin-induced toxicity in 0.5 uM cisplatin resistant human KYSE-510 cells at 1.5 uM pretreated for 48 hrs followed by 0.5 uM cisplatin treatment by MTT assay; format: functional
MDA-MB-231 [7] = test: Potentiation of 40 uM cisplatin-induced toxicity in 1 uM cisplatin resistant human MDA-MB-231 cells at 0.25 uM pretreated for 48 hrs followed by 1 uM cisplatin treatment by MTT assay; format: functional
CAL-27 [8] = test: Cytotoxicity against cisplatin resistant human CAL27 cells after 72 hrs by MTT assay; format: functional, cell-based; conditions: CAL-27, 72 h
A2780 [9] = test: Potentiation of 10 uM cisplatin-induced toxicity in 5 uM cisplatin resistant human A2780 cells at 1.5 uM pretreated for 48 hrs followed by 5 uM cisplatin treatment by MTT assay; format: functional
[10] = system: A2780 CisR (Homo sapiens); test: cells; conditions: 72 h
Histone deacetylase 4 = Histone deacetylase 4 (Homo sapiens, UniProt P56524); test: Inhibition of human HDAC4 by fluorescence assay
[11] = target: T1, Protein deacetylase HDAC6 (Homo sapiens, UniProt Q9UBN7); test: Inhibition of human HDAC6 by fluorescence assay
T1 sequence (Q9UBN7 whole entry): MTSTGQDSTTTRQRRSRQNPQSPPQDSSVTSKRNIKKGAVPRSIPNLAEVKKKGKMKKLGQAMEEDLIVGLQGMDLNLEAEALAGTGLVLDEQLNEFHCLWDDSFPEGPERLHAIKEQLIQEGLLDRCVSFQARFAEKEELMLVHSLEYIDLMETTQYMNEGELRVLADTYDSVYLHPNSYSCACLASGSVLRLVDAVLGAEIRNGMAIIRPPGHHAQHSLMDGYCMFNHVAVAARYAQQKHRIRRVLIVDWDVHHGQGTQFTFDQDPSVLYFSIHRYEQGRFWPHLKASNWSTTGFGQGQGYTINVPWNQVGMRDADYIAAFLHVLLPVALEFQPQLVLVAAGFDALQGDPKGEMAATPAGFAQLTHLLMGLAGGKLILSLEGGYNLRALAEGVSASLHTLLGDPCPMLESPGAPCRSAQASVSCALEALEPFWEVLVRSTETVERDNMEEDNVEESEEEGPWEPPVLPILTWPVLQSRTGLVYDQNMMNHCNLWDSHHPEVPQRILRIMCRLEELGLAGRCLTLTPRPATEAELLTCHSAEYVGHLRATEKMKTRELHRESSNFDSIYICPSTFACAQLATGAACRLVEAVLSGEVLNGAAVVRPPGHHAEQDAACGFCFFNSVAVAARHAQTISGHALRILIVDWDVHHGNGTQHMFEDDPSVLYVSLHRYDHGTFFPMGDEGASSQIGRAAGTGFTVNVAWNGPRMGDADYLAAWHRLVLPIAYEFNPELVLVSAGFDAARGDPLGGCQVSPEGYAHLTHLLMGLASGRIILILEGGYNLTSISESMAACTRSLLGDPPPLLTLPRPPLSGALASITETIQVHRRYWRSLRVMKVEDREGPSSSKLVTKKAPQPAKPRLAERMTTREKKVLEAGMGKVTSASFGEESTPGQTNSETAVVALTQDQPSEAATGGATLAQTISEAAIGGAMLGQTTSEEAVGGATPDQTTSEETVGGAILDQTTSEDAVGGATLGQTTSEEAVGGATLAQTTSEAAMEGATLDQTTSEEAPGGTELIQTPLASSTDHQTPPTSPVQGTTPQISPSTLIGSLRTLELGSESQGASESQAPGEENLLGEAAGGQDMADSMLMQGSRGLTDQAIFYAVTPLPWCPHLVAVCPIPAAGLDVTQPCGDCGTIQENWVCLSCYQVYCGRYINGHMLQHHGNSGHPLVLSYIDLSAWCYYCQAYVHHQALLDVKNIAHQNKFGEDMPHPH

Histone deacetylase 8 = target: T2, Histone deacetylase 8 (Homo sapiens, UniProt Q9BY41); test: Inhibition of human HDAC8 by fluorescence assay
T2 sequence (Q9BY41 whole entry): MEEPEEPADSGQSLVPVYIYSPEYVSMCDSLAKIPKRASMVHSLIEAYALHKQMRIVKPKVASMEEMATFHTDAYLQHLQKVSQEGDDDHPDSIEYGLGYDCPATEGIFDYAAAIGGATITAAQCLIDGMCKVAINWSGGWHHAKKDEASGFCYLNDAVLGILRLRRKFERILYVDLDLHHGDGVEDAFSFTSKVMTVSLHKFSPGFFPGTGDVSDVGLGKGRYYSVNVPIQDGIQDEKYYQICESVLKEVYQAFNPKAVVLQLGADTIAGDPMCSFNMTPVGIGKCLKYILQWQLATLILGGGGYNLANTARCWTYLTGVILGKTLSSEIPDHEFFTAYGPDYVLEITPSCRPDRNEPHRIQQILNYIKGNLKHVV

Histone deacetylase 5 = Histone deacetylase 5 (Homo sapiens, UniProt Q9UQL6); test: Inhibition of human HDAC5 by fluorescence assay
MDA-MB-231 [12] = test: Cytotoxicity against cisplatin sensitive human MDA-MB-231 cells after 72 hrs by MTT assay; format: functional, cell-based
In short: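 MDA-MB-231 (parental), 10 000 cells/well, in DMEM with 15% FCS at 37 °C, 5% CO2. Compounds added 24 h after seeding for 72 h. MTT (5 mg/mL in PBS) was added, formazan dissolved in DMSO, absorbance read at 544 and 690 nm. IC50 from four-parameter logistic fit of ≥3 experiments in triplicate.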

Chain of Histone deacetylase 4 (P56524 whole entry): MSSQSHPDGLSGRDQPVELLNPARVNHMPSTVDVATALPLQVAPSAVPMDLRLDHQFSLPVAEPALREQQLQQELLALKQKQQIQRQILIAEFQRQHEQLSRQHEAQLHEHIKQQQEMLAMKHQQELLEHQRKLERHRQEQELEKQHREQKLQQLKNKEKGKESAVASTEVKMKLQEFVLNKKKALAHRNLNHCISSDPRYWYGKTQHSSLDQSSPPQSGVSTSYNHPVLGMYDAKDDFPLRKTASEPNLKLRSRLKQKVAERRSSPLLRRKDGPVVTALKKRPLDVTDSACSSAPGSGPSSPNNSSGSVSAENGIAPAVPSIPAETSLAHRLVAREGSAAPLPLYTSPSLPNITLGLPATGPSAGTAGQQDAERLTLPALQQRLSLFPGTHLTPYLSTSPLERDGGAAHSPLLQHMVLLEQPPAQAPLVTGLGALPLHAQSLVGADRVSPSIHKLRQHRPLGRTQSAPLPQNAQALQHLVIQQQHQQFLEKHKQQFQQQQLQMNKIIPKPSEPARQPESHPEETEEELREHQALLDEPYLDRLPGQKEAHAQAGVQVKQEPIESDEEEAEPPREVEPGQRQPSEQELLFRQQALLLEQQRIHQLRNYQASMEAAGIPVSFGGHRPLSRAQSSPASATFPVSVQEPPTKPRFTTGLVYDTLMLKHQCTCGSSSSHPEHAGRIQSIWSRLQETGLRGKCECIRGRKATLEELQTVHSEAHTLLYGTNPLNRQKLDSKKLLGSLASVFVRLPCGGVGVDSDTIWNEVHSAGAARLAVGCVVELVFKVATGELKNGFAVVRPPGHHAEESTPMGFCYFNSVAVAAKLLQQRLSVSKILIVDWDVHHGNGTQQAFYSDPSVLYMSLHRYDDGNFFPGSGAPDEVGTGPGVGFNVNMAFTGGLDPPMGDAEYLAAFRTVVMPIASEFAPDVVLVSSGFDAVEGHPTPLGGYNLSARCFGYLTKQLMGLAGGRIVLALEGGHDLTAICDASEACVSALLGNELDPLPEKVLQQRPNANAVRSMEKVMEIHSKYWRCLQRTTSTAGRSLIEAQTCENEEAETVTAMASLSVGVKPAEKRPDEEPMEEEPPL
Chain of Histone deacetylase 5 (Q9UQL6 whole entry): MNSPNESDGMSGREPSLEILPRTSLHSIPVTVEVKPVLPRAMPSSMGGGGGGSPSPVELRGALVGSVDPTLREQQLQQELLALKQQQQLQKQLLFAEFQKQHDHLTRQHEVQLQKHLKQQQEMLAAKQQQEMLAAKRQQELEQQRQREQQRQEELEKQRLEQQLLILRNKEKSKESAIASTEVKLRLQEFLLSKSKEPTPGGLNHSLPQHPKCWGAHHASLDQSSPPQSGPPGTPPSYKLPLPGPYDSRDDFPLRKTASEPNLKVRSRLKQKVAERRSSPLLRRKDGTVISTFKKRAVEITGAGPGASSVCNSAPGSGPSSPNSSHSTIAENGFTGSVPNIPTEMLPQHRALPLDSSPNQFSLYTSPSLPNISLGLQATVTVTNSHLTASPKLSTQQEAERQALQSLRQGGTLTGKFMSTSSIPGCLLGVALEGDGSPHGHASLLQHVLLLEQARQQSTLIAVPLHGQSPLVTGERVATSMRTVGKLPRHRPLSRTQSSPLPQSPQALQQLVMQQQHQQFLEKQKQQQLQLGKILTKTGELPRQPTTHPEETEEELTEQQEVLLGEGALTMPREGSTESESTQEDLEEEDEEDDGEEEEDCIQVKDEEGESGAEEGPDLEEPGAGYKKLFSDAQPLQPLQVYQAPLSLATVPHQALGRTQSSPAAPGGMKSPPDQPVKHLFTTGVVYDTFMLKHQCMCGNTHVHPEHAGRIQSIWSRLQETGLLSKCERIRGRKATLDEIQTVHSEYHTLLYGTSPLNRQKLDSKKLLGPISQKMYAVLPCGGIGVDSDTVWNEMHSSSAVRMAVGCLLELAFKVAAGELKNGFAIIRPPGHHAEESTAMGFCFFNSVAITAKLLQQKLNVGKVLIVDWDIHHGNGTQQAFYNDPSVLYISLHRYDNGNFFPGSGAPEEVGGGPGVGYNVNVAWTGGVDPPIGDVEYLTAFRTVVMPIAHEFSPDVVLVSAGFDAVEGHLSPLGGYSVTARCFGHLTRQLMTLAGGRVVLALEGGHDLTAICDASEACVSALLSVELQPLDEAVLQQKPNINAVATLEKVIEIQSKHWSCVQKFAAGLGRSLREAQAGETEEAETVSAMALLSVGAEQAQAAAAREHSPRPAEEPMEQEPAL

- IC50 [10]: 320 nM
- IC50 (Histone deacetylase 4): 11.9 nM
- IC50 [11]: 55.7 nM
- IC50 (Histone deacetylase 8): 1280 nM
- IC50 (Histone deacetylase 5): 4.22 nM
SMILES: Cc1cc(C)cc(C(=O)NOCCCCCC(=O)NO)c1
- IC50 (A2780 [1]): 490 nM
- Activity (KYSE-510 [2]): Dose-dependent effect
- fractional inhibitory concentration index (FICI) (KYSE-510 [2]): 0.1
- Activity (CAL-27 [3]): Dose-dependent effect
- fractional inhibitory concentration index (FICI) (CAL-27 [3]): <0.2
- Activity (CAL-27 [4]): Dose-dependent effect
- fractional inhibitory concentration index (FICI) (CAL-27 [4]): 0.85
- Activity (KYSE-510 [5]): Dose-dependent effect
- fractional inhibitory concentration index (FICI) (KYSE-510 [5]): 0.08
- Activity (KYSE-510 [6]): Dose-dependent effect
- fractional inhibitory concentration index (FICI) (KYSE-510 [6]): 0.12
- Activity (MDA-MB-231 [7]): Dose-dependent effect
- IC50 (CAL-27 [8]): 1810 nM
- Activity (A2780 [9]): Dose-dependent effect
- fractional inhibitory concentration index (FICI) (A2780 [9]): 0.68
- Activity (MDA-MB-231 [12]): Dose-dependent effect
- IC50 (MDA-MB-231 [12]; MDA-MB-231, 72 h): 1370 nM
